Measurements from ChEMBL document CHEMBL1132974 (J Med Chem, 2000).
“And” between values parts separate entries of the source, which are not always exact repeats. Equal values may be shown once. Each block holds one molecule with its values, some of them ahead of it.

Assays:
[1] = molecular target: Histamine H1 receptor (Cavia porcellus) (UniProt P31389); test: Relative potency in guinea pig ileum whole segment; value ranges from 0.4 to 0.6; assay type: functional, tissue-based
[2] = molecular target: Histamine H1 receptor (Cavia porcellus) (UniProt P31389); test: Negative logarithm of receptor dissociation constant Kp was reported; assay type: functional
Summary of the method: (§1)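 Guinea-pig ileum (0.1 µM atropine, 37 °C Tyrode's). […] Where several partial-agonist concentrations were used, the overall value comes from a Kaumann-Marano plot with slope constrained to unity.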

[3] = molecular target: Histamine H1 receptor (Cavia porcellus) (UniProt P31389); test: Intrinsic activity was reported in guinea pig ileum whole segment.; assay type: functional, tissue-based
Histamine H1 receptor [4] = molecular target: T1, Histamine H1 receptor (Cavia porcellus, UniProt P31389); test: Effective concentration for agonist activity in guinea pig ileum whole segment; assay type: functional, tissue-based
T1 sequence (P31389 whole entry): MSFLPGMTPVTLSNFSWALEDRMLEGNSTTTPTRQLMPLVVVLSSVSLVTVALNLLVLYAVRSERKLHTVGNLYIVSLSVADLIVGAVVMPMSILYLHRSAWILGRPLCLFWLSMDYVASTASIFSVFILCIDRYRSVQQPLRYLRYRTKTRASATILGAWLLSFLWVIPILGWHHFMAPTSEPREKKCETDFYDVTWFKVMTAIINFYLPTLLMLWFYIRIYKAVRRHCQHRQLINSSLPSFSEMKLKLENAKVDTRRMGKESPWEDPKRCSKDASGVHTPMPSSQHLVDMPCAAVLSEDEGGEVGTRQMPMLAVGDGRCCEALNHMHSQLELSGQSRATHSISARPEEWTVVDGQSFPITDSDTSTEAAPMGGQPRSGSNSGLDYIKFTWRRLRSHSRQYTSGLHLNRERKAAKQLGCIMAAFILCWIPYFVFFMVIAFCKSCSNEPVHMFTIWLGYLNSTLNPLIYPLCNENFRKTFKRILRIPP

Cavia porcellus [5] = species on record: Cavia porcellus; test: (§2) Effective concentration for agonism activity in Endothelium-Denuded guinea pig aortic segment; conditions: Aorta, read-out: Log EC50 (converted)
Cavia porcellus [6] = species on record: Cavia porcellus; test: Effective concentration for agonism activity in guinea pig ileal whole segment; conditions: read-out: Log EC50 (converted)
Cavia porcellus [7] = species on record: Cavia porcellus; test: (§3) Effective concentration for agonism activity in endothelium-denuded guinea pig aortic segment; conditions: Aorta, read-out: Log EC50 (converted)
Rattus norvegicus = species on record: Rattus norvegicus; test: tissue or blood; conditions: Aorta, read-out: Log EC50 (converted)
[8] = molecular target: 5-hydroxytryptamine receptor 4 (Rattus norvegicus, UniProt Q62758); test: Compound was evaluated for its antagonist affinity towards 5-hydroxytryptamine 4 receptor of rat; assay type: functional; conditions: read-out: pA2 (converted)
Chain of 5-hydroxytryptamine receptor 4 (Q62758 whole entry): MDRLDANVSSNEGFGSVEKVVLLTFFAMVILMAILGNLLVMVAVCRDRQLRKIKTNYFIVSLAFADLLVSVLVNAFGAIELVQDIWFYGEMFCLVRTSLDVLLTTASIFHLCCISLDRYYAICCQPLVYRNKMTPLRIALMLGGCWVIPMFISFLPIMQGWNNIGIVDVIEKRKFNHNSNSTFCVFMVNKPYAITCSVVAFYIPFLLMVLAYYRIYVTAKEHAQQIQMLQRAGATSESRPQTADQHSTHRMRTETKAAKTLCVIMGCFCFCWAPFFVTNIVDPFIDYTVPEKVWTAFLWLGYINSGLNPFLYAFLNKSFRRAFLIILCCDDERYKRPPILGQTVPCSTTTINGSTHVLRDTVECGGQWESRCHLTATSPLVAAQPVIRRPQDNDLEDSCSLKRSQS
Summary of the method: (§4)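 Functional antagonism in rat tissues: α1D (thoracic aorta), 5-HT2A (tail artery), 5-HT4 (oesophageal tunica muscularis mucosae). Results are given as apparent pA2 from single-concentration rightward shifts, or pD'2 when only curve depression occurred.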

Histamine H1 receptor [9] = molecular target: T1, Histamine H1 receptor; test: as §3; assay type: functional, tissue-based, Aorta
Summary of the method: (§5)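 Guinea-pig thoracic aortic rings (2–4 mm), endothelium rubbed off, isometric (10 mN), modified Krebs-Henseleit (1.80 mM Ca2+), 37 °C. Cimetidine, corticosterone and cocaine (30 µM each), prazosin and yohimbine (0.3 µM each) and propranolol (0.1 µM) were present. […] The pEC50 shift was corrected using untreated control preparations.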

Histamine H1 receptor [10] = molecular target: T1, Histamine H1 receptor; test: Antagonism of guinea pig ileum contraction at 100 nM mepyramine; assay type: functional, tissue-based; conditions: read-out: pA2 (converted)
Summary of the method: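 Guinea-pig whole ileal segments (2.0–2.5 cm), isotonic, preload 0.5 g, Tyrode's at 37 °C, 95% O2/5% CO2, with 0.1 µM atropine throughout. […] Apparent pA2 = −log c + log(r−1); full pA2 from Schild plot, slope fixed at 1.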

Histamine H3 receptor = Histamine H3 receptor (Cavia porcellus, UniProt Q9JI35); test: Compound was evaluated for its antagonist affinity towards Histamine H3 receptor of guinea pig; assay type: functional; conditions: read-out: pA2 (converted)
Chain of Histamine H3 receptor (Q9JI35 whole entry): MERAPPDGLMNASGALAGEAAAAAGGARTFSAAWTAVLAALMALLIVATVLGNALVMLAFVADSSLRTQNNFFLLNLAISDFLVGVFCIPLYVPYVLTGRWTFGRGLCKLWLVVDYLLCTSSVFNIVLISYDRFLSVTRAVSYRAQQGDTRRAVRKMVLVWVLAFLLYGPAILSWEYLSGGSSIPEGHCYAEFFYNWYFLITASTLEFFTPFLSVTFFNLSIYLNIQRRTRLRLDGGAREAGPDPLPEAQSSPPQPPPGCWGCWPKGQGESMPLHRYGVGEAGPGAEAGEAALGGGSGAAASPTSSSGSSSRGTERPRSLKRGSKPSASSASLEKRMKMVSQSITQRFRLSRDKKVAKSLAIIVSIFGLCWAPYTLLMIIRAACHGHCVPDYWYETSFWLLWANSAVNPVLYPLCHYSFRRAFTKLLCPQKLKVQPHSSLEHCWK
Summary of the method: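 Electrically stimulated guinea-pig ileal longitudinal muscle with myenteric plexus, isometric (7.5 mN). Cumulative (R)-α-methylhistamine curves were run with and without test compound (20 min), with 1 µM mepyramine present. Values were apparent pA2, or pD'2 where curves were depressed.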

[11] = molecular target: Histamine H1 receptor (Cavia porcellus) (UniProt P31389); test: Negative logarithm of receptor dissociation constant Kp was reported in guinea pig ileum whole segment; assay type: functional, tissue-based; summary of the method: as §1
[12] = molecular target: 5-hydroxytryptamine receptor 2A (Rattus norvegicus, UniProt P14842); test: Compound was evaluated for its antagonist affinity towards 5-hydroxytryptamine 2A receptor of rat; assay type: functional; conditions: read-out: pA2 (converted); summary of the method: as §4
Chain of 5-hydroxytryptamine receptor 2A (P14842 whole entry): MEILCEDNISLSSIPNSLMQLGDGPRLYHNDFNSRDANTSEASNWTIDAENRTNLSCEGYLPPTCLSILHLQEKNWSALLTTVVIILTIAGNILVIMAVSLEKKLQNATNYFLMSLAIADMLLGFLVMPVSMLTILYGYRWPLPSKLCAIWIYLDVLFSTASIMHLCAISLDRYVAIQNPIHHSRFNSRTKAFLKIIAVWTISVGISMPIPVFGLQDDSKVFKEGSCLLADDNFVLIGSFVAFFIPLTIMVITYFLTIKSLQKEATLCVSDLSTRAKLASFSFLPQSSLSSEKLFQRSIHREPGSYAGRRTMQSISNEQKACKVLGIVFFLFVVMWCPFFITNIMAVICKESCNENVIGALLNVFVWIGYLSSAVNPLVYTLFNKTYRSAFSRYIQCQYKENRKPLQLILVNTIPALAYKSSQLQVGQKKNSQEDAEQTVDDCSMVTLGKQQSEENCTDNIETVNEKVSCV

Histamine H1 receptor [13] = molecular target: T1, Histamine H1 receptor; test: Compound was evaluated for mepyramine antagonism effects in guinea pig aorta (contraction) at a mepyramine concentration of 100 nM; assay type: functional, tissue-based; conditions: read-out: pA2 (converted)
Summary of the method: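 Guinea-pig aortic rings with endothelium damaged, isometric (10 mN), 37 °C Krebs-Henseleit. Agonist curves were run with mepyramine (100 nM, about 60 min) after threshold PGF2α precontraction. Apparent pA2 = −log c + log(r−1).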

[14] = molecular target: Beta-1 adrenergic receptor (Cavia porcellus, UniProt B0FL73); test: Compound was evaluated for its antagonist affinity towards Beta-1 adrenergic receptor of guinea pig; assay type: functional; conditions: read-out: pA2 (converted)
Chain of Beta-1 adrenergic receptor (B0FL73 whole entry): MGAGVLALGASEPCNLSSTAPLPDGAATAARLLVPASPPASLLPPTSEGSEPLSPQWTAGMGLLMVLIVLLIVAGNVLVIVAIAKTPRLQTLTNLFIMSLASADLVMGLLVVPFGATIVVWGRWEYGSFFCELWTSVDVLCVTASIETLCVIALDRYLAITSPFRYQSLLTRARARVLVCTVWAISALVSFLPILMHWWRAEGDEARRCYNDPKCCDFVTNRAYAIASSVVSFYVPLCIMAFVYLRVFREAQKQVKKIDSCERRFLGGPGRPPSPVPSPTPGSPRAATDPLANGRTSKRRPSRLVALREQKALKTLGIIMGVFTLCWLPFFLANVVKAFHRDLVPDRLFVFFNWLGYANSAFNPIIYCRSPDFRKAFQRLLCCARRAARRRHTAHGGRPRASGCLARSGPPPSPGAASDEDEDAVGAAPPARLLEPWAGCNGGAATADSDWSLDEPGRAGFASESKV
Summary of the method: (§6)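 Functional antagonism assays in guinea-pig tissues, each run with 1 µM mepyramine present: M3 (whole ileum), β1 (right atrium), 5-HT1B (iliac artery), 5-HT3 (quiescent ileal longitudinal muscle with myenteric plexus). Results are given as apparent pA2, or pD'2 when only curve depression occurred.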

[15] = molecular target: Muscarinic acetylcholine receptor M3 (Cavia porcellus, UniProt Q8VH26); test: Compound was evaluated for its antagonist affinity towards Muscarinic acetylcholine receptor M3 of guinea pig; assay type: functional; conditions: read-out: pA2 (converted); summary of the method: as §6
Chain of Muscarinic acetylcholine receptor M3 (Q8VH26 whole entry): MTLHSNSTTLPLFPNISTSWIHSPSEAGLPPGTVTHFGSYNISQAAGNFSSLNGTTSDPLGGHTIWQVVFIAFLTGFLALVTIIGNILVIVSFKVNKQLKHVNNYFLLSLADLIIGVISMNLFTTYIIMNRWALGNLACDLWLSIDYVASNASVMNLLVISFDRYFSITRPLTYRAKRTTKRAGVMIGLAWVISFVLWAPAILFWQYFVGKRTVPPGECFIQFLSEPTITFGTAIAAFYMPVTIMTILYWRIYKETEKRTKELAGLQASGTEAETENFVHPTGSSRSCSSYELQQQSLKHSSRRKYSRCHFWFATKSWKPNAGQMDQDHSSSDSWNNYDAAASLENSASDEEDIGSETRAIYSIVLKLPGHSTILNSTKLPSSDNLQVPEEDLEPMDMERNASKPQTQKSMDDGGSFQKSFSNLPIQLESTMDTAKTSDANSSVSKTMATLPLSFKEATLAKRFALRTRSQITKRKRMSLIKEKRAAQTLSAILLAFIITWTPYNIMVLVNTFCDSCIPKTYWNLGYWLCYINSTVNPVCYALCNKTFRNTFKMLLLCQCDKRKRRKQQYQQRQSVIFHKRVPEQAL

[16] = molecular target: Histamine H1 receptor (Rattus norvegicus) (UniProt P31390); test: The compound was evaluated for intrinsic activity in relaxed rat aortic rings with intact endothelium, submaximally precontracted with 15.8 nM U-46,619; assay type: functional, tissue-based; set-up: unit not given here; conditions: Aorta
Target sequence in this assay (P31390 whole entry): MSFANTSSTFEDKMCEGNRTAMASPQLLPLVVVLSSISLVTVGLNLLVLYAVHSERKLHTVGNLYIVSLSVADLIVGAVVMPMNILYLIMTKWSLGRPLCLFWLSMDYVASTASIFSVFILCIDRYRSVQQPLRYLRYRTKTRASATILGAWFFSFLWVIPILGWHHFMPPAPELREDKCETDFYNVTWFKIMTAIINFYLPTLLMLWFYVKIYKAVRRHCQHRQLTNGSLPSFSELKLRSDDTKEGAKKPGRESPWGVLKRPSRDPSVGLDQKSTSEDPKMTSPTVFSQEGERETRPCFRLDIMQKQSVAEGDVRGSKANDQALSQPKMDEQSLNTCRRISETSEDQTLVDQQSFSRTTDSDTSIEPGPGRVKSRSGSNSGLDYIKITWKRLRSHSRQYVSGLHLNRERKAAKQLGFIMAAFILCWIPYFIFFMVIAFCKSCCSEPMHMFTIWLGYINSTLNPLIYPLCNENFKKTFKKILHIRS

[17] = molecular target: Serotonin 3 (5-HT3) receptor; test: Compound was evaluated for its antagonist affinity towards 5-hydroxytryptamine 3 receptor of guinea pig; assay type: functional, Cavia porcellus; summary of the method: as §6
[18] = molecular target: Histamine H1 receptor (Rattus norvegicus) (UniProt P31390); test: Compound was evaluated for mepyramine antagonism effects in rat aorta (relaxation) at a mepyramine concentration of 100 nM; conditions: read-out: pA2 (converted)
Target sequence in this assay (P31390 whole entry, looked up): as the sequence (P31390 whole entry) above

Histamine H1 receptor [19] = molecular target: Histamine H1 receptor (Rattus norvegicus, UniProt P31390); test: Effective concentration for agonism activity in relaxed rat aortic rings with intact endothelium, submaximally precontracted with 15.8 nM U-46,619; assay type: functional, tissue-based, Aorta
Chain of Histamine H1 receptor (Rattus norvegicus, UniProt P31390) (P31390 whole entry): as above

Histamine H2 receptor = Histamine H2 receptor (Cavia porcellus, UniProt P47747); test: Compound was evaluated for its antagonist affinity towards Histamine H2 receptor of guinea pig; assay type: functional; conditions: read-out: pA2 (converted)
Chain of Histamine H2 receptor (P47747 whole entry): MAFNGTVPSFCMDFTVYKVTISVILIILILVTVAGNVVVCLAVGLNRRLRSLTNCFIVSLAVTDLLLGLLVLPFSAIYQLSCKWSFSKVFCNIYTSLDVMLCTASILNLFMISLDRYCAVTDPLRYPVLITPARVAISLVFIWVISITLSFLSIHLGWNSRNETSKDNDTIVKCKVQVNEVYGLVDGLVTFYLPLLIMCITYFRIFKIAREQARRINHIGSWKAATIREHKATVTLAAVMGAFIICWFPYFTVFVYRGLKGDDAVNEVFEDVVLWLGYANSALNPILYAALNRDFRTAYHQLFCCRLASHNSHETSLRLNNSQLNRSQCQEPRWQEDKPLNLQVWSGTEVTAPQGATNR

[20] = molecular target: T2, Alpha-1D adrenergic receptor (Rattus norvegicus, UniProt P23944); test: Compound was evaluated for its antagonist affinity towards Alpha-1D adrenergic receptor of rat; assay type: functional; conditions: read-out: pA2 (converted); summary of the method: as §4
T2 sequence (P23944 whole entry): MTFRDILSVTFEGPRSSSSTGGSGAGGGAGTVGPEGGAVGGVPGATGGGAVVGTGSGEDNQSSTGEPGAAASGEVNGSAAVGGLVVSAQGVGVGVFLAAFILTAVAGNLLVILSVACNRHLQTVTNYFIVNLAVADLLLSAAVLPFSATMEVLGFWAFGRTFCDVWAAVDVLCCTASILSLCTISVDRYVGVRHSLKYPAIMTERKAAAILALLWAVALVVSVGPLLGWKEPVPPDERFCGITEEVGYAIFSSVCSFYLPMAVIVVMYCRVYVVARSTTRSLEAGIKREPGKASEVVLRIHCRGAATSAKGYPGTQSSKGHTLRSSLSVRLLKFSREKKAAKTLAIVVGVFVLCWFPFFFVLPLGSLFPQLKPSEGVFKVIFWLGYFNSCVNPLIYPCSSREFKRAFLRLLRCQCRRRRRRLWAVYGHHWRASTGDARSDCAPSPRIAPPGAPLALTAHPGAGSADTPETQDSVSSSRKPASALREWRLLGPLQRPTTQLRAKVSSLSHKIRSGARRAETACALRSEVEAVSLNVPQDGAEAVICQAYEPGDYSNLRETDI

[21] = molecular target: 5-hydroxytryptamine receptor 1B (Cavia porcellus); test: Compound was evaluated for its antagonist affinity towards 5-hydroxytryptamine 1B receptor of guinea pig; conditions: read-out: pA2 (converted)
Histamine H1 receptor [22] = molecular target: T1, Histamine H1 receptor; test: as §2; assay type: functional, tissue-based, Aorta; summary of the method: as §5

Chain of Histamine H1 receptor (Cavia porcellus) (P31389 whole entry): as the sequence (P31389 whole entry) above

Relative potency [1]: 0.5
pKp [2]: 3.87
Emax [3]: 50
EC50 (Histamine H1 receptor [4]): 40700 nM
Compound: NCCc1c[nH]c(CC(c2ccccc2)c2ccccc2)n1

Compound: NCCc1c[nH]cn1 [HISTAMINE]
EC50 (Cavia porcellus [5]): 316 nM
EC50 (Cavia porcellus [6]): 200 nM
EC50 (Cavia porcellus [7]): 2240 nM
EC50 (Rattus norvegicus): 4470 nM

Kb [8]: > 1580 nM
EC50 (Histamine H1 receptor [9]): 832 nM
Kb (Histamine H1 receptor [10]): 0.776 nM and 1.38 nM
Kb (Histamine H3 receptor): > 1580 nM
pKp [11]: 6.4
Kb [12]: 3720 nM
Kb (Histamine H1 receptor [13]): 2.51 nM
Kb [14]: 26300 nM
Kb [15]: 1150 nM
Emax [16]: 51 and 55
pA2 [17]: < 5.8
Kb [18]: 10.5 nM
EC50 (Histamine H1 receptor [19]): 170 nM
Kb (Histamine H2 receptor): 26300 nM
Kb [20]: 7760 nM
Kb [21]: > 31600 nM
EC50 (Histamine H1 receptor [4]): 83.2 nM
EC50 (Histamine H1 receptor [22]): 120 nM
Compound: CN(C)CCc1c[nH]c(CCC(c2ccccc2)c2ccccc2)n1
